Rows were chosen to be rich in hits. Some 2.7% of all compounds tested hit in one or more screens of this group.
OX1R antag-1 = antagonists of human orexin 1 receptor | CHO/OX1R cells, Fluo-8 calcium fluorescence, orexin A | O43613 | AID 434989 | 0.43% of 330,000 active | inhibition, % at 5 µM;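 active = inhibition above its plate's threshold, mean inhibition of all tested compounds on the plate plus 3 SD, cut at about 37% in these data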
CHO parental Ca = counter-screen: ATP calcium response change in parental CHO cells. 0.63% of 330,000 active. inhibition, % at 5.6 µM. AID 463079. parental CHO-K1, ATP-induced calcium, Fluo-8 fluorescence;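 active = inhibition above that plate's mean sample inhibition plus 3 SD, cut at about 26% in these data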
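Material: parental CHO cells / Compound: single nominal dose of 5.6 µM per compound / Signal: Fluo-8 fluorescence / Replicates: singlicate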
OXTR potentiator = potentiators of human oxytocin receptor | CHO-OTR cells, Fluo-8 calcium fluorescence, potentiator mode; 0% = oxytocin EC15, 100% = EC100 | P30559 | AID 2445 | activation, % at 3 µM | 0.061% of 320,000 active;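 active = activation above that plate's cutoff, the mean activation of tested compounds plus 3 SD, cut at about 6.6% in these data, passing the limit was not always enough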
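assay system = CHO-OTR cells, human receptor | schedule = compound 6 min at room temperature before oxytocin, 100 s read | detection = Fluo-8 intracellular calcium fluorescence, ex 470-495, em 515-575 nm | evaluation = normalized max/min fluorescence ratio, % activation | control set = EC15 oxytocin alone as 0%, 75 nM oxytocin (EC100) as 100%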
OXTR agonist = agonists of human oxytocin receptor; P30559; CHO-OTR cells, Fluo-8 calcium fluorescence; normalized: DMSO 0%, oxytocin 100%; activation, % at 3 µM; 0.32% of 320,000 active; AID 2435;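 active = activation above the mean of all tested compounds plus 3 SD, cutoff set per screening run, cut at about 20% in these data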;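 note: peak over basal fluorescence ratio from a 100 s FLIPR kinetic read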
V1aR counter = activates human V1a receptor in oxytocin agonist counter-screen; P37288; CHO-V1R cells, Fluo-8 calcium fluorescence, agonist mode; 0% DMSO, 100% 3 nM vasopressin; activation, % at 3 µM; 0.25% of 320,000 active;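 active = activation above the mean activation of all tested compounds plus 3 SD, per screening run, cut at about 20% in these data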;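 note: signal is peak over basal fluorescence ratio across a 100 second FLIPR read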
Target sequence (P37288 whole entry, looked up): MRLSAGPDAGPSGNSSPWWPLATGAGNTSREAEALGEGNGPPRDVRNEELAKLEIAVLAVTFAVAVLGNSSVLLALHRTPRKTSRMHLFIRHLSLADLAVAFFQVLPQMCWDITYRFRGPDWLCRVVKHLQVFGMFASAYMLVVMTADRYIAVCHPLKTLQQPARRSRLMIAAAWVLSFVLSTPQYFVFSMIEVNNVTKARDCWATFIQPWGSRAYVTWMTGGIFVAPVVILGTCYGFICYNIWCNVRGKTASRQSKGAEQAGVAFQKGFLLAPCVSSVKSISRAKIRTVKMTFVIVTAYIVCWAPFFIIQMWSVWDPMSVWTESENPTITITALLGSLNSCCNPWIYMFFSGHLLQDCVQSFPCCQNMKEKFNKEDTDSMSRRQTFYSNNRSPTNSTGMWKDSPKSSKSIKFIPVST
OX1R antag-2 = OX1R (human) antagonism. inhibition, % at 6.6 µM. 1.8% of 330,000 active. O43613. OX1R-expressing cells, FRET antagonist read-out; in the data active = inhibition mostly above about 38%, no sharp cut-off; inactive = mostly below about 40%
Hits are given with their value.

For Cc1c(NC(=O)C(C)C)cccc1-c1nc2ncccc2o1 the results were OX1R antag-1 inactive, CHO parental Ca inactive, OXTR potentiator inactive, OXTR agonist inactive, V1aR counter inactive and OX1R antag-2 inactive.
For CN(c1ccccc1)S(=O)(=O)c1cccc(C(=O)NNC(=O)c2ccccc2)c1 the results were OX1R antag-1 inactive, CHO parental Ca inactive, OXTR potentiator inactive, OXTR agonist inactive, V1aR counter inactive and OX1R antag-2 45.8.
Cc1sc(NC(=O)c2ccc(Br)s2)c(C(N)=O)c1C was read as OX1R antag-1 inactive, CHO parental Ca inactive, OXTR potentiator inactive, OXTR agonist inactive, V1aR counter inactive and OX1R antag-2 inactive.
For Cc1cccc(OCC(=O)OCC(=O)Nc2sccc2C(N)=O)c1 the results were OX1R antag-1 44, CHO parental Ca 33, OXTR potentiator inactive, OXTR agonist inactive, V1aR counter inactive and OX1R antag-2 inactive.
`Cc1ccc(S(=O)(=O)n2nc(C)c(Br)c2C)c(C)c1C` gave OX1R antag-1 52, CHO parental Ca inactive, OXTR potentiator inactive, OXTR agonist inactive, V1aR counter inactive and OX1R antag-2 inactive.
For Cc1ccccc1C(=O)Oc1cccc(Nc2ncnc3ccccc23)c1 the results were OX1R antag-1 54.6, CHO parental Ca 60.6, OXTR potentiator inactive, OXTR agonist inactive, V1aR counter inactive and OX1R antag-2 80.8.
Screening O=C(c1ccccc1NS(=O)(=O)c1ccccc1[N+](=O)[O-])N1CCOCC1 returned OX1R antag-1 inactive, CHO parental Ca inactive, OXTR potentiator inactive, OXTR agonist inactive, V1aR counter inactive and OX1R antag-2 inactive.
For NC(=O)NC(CC(=O)N1CCc2ccccc2C1)c1ccc(Cl)cc1 (stereo unspecified) the results were OX1R antag-1 inactive, CHO parental Ca inactive, OXTR potentiator inactive, OXTR agonist inactive, V1aR counter inactive and OX1R antag-2 inactive.
Screening C/C(=N\NC(=O)c1cccnc1)c1ccc(OC2OCCOC2Oc2ccc(/C(C)=N/NC(=O)c3cccnc3)cc2)cc1 (stereo unspecified) returned OX1R antag-1 inactive, CHO parental Ca inactive, OXTR potentiator inactive, OXTR agonist inactive, V1aR counter inactive and OX1R antag-2 inactive.
Screening Cc1occc(=O)c1OC(=O)Nc1ccc(Cl)c(Cl)c1 returned OX1R antag-1 inactive, CHO parental Ca 70, OXTR potentiator inactive, OXTR agonist inactive, V1aR counter inactive and OX1R antag-2 inactive.
For CC(C)N(CCCNC(=O)Cn1c(=O)c2cccn2c2ccc(F)cc21)Cc1ccccc1 the results were OX1R antag-1 inactive, CHO parental Ca inactive, OXTR potentiator inactive, OXTR agonist inactive, V1aR counter inactive and OX1R antag-2 inactive.
`CCC(C)[C@H]1CNCCN1CCC12CC3CC(CC(C3)C1)C2` (stereo partly specified) gave OX1R antag-1 inactive, CHO parental Ca inactive, OXTR potentiator inactive, OXTR agonist inactive, V1aR counter inactive and OX1R antag-2 inactive.
Cc1ccc(C(=O)N/C(=C\c2ccco2)C(=O)N2CCOCC2)cc1C was read as OX1R antag-1 inactive, CHO parental Ca inactive, OXTR potentiator inactive, OXTR agonist inactive, V1aR counter inactive and OX1R antag-2 inactive.
COc1cccc2sc(Nc3nc(-c4ccccn4)cs3)nc12 was read as OX1R antag-1 102.0, CHO parental Ca 45.0, OXTR potentiator inactive, OXTR agonist inactive, V1aR counter inactive and OX1R antag-2 113.6.
For O=C(OCn1ncc(Cl)c(Cl)c1=O)c1ccccc1Cl the results were OX1R antag-1 inactive, CHO parental Ca inactive, OXTR potentiator 17, OXTR agonist inactive, V1aR counter inactive and OX1R antag-2 inactive.
For CC(=O)Nc1ccc(Sc2ncccc2C(=O)Nc2ccc(F)cc2)cn1 the results were OX1R antag-1 101.3, CHO parental Ca 71.8, OXTR potentiator inactive, OXTR agonist 79.1, V1aR counter 70.4 and OX1R antag-2 inactive.
`N#Cc1c2ccc([N+](=O)[O-])cc2[n+]([O-])n1-c1ccccc1` gave OX1R antag-1 inactive, CHO parental Ca inactive, OXTR potentiator inactive, OXTR agonist inactive, V1aR counter inactive and OX1R antag-2 45.
NC(=O)c1c(NC(=O)C2c3ccccc3Oc3ccccc32)sc2c1CCCCC2 was read as OX1R antag-1 inactive, CHO parental Ca inactive, OXTR potentiator inactive, OXTR agonist inactive, V1aR counter inactive and OX1R antag-2 inactive.
Screening C[n+]1cc(C(=O)N2CCCCC2)ccc1/C=C/c1c[nH]c2ccccc12 returned OX1R antag-1 inactive, CHO parental Ca inactive, OXTR potentiator inactive, OXTR agonist inactive, V1aR counter inactive and OX1R antag-2 69.
`Cc1c(NC(=O)c2ccc3c(c2)OCO3)cccc1-c1nc2ccccc2o1` gave OX1R antag-1 inactive, CHO parental Ca inactive, OXTR potentiator inactive, OXTR agonist inactive, V1aR counter inactive and OX1R antag-2 51.9.
Nc1c(-c2ccccc2)sc2ccc3ccccc3[n+]12 was read as OX1R antag-1 inactive, CHO parental Ca inactive, OXTR potentiator inactive, OXTR agonist inactive, V1aR counter inactive and OX1R antag-2 inactive.
COc1ccc2c(c1)CCCC21NC(=O)N(CC(=O)NCc2cccs2)C1=O (stereo unspecified) was read as OX1R antag-1 inactive, CHO parental Ca inactive, OXTR potentiator inactive, OXTR agonist inactive, V1aR counter inactive and OX1R antag-2 inactive.
Screening CN1CCCN(S(=O)(=O)c2ccc(O)c(C(=O)O)c2)CC1 returned OX1R antag-1 inactive, CHO parental Ca inactive, OXTR potentiator inactive, OXTR agonist inactive, V1aR counter inactive and OX1R antag-2 inactive.
Screening CCN(C(=O)C1CCN(c2nc(-c3ccc(OC)cc3)no2)CC1)c1ccc(OC)cc1 returned OX1R antag-1 inactive, CHO parental Ca 36, OXTR potentiator inactive, OXTR agonist inactive, V1aR counter inactive and OX1R antag-2 inactive.
For Cc1ccc(N=Nc2ccc(O)c3ncccc23)cc1C the results were OX1R antag-1 inactive, CHO parental Ca inactive, OXTR potentiator inactive, OXTR agonist inactive, V1aR counter inactive and OX1R antag-2 inactive.
O=C(CN1C(=O)/C(=C\c2ccccc2Cl)Oc2ccccc21)NCc1cccnc1 was read as OX1R antag-1 inactive, CHO parental Ca inactive, OXTR potentiator inactive, OXTR agonist inactive, V1aR counter inactive and OX1R antag-2 72.
Screening O=C(N=Nc1c(O)[nH]c2ccccc12)c1ccc(CN2CCOCC2)cc1 returned OX1R antag-1 inactive, CHO parental Ca inactive, OXTR potentiator inactive, OXTR agonist inactive, V1aR counter inactive and OX1R antag-2 63.
`Cc1ccc(C2=C(O)c3ccccc3C(=O)C2=O)cc1` gave OX1R antag-1 inactive, CHO parental Ca inactive, OXTR potentiator inactive, OXTR agonist inactive, V1aR counter inactive and OX1R antag-2 41.

Bioassay records as filed in PubChem BioAssay.
